# Source: PubChem
# The list is not random: actives were taken first. Their share in the collection is about 5.9%.
# IDH1 mut inh: IDH1 R132H (human) inhibition; inhibition, % at 10 µM; IDH1 R132H reductase, diaphorase/resazurin fluorescence, 60 min; O75874; actives 0.18% (n = 70,000); in the data active means inhibition above about 34%; inconclusive means no clear call, values can overlap the other calls; inactive means below about 11%;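 further: 0% = DMSO and 100% = no enzyme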
# Target sequence (O75874 whole entry R132H): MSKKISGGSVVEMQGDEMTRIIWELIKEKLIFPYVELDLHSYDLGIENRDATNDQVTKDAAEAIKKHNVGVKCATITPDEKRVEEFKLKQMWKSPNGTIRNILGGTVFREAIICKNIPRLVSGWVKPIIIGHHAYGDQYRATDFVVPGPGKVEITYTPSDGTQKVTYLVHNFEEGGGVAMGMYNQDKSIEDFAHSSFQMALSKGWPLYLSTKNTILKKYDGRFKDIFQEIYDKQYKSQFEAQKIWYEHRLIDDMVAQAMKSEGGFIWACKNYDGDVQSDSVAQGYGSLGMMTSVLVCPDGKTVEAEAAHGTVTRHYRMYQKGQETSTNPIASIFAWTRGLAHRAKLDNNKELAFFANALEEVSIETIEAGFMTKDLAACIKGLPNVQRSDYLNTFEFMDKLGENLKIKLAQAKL
# Pf Dd2 growth: inhibitors of Plasmodium falciparum Dd2 growth | P. falciparum Dd2 growth, SYBR Green, 72 h; hits give low values | activity change, % at 10 µM | actives 2.3% (n = 94,000) | AID 1159554; in the data active means activity change below about -80%; inconclusive means no clear call, values can overlap the other calls
# KDM4C inh: inhibitors of human demethylase GASC-1 KDM4C; Q9H3R0; GST-KDM4C 2-372, H3K9me3 peptide, LANCE TR-FRET; inhibition, % at 12.5 µM; actives 0.15% (n = 96,000);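 active means mean replicate inhibition above about 25%, with at least 55% of replicates also reaching it, limit read from the data, passing the limit was not always enough; inconclusive means only one of those two conditions met; inactive means neither condition met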
#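 Material: GST-tagged GASC-1 (JMJD2C) catalytic fragment, aa 2-372. Input: enzyme final amount 10 nM. Medium: HEPES buffer, pH 7.5, plus ascorbate. Reagent: H3K9me3 peptide substrate, Fe(II), 2-oxoglutarate. Doses: single dose. Times: reaction 30 min RT, detection step 1 h RT. Measured by: LANCE TR-FRET. Evaluation: Fall in 671/618 emission ratio as inhibition.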
# T cruzi growth-1: blocks T. cruzi growth in NIH3T3 culture. T. cruzi beta-gal in NIH3T3, GalScreen luminescence, 90 h. inhibition, % at 8.34 µM. actives 5.9% (n = 77,000);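 active means mean inhibition above about 93%, with at least 55% of replicates each passing it, limit read from the data, passing the limit was not always enough; inconclusive means only one of those two conditions holds; inactive means neither condition holds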
# T cruzi growth-2: Trypanosoma cruzi proliferation inhibition | shares compounds with T cruzi growth-1 | T. cruzi beta-gal in NIH3T3, GalScreen luminescence, 90 h | inhibition, % at 8.35 µM | actives 72% (n = 5,600);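 active means mean replicate inhibition above about 95% and at least 55% of replicates individually reaching it, limit read from the data; inconclusive means only one of the two criteria is met; inactive means neither criterion is met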
# T cruzi growth-3: Trypanosoma cruzi proliferation inhibition; shares compounds with T cruzi growth-1; T. cruzi beta-gal in NIH3T3, GalScreen luminescence, 90 h; inhibition, % at 2.09 µM; actives 21% (n = 5,600); AID 651740;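 active means mean inhibition above about 95%, with at least 55% of replicates also reaching it, limit read from the data; inconclusive means meets just one of the two conditions; inactive means meets neither condition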;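 further: plate controls were neutral control median for no effect and positive control median for full effect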
# NIH3T3 tox: kills mouse NIH/3T3 fibroblasts | NIH/3T3 viability, CellTiter-Glo ATP luminescence, 90 h | actives 14% (n = 5,600) | cytotoxicity (signal decrease), % at 8.35 µM | shares compounds with T cruzi growth-1;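 active means mean signal decrease across replicates above about 35% based on untreated-well scatter, with enough replicates individually passing, limit read from the data; inconclusive means no rule stated though some were filed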;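 further: 0% = median of neutral control wells and 100% = median of positive control wells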
# 3T3 cytotox 2: cytotoxicity in mouse NIH/3T3 fibroblasts. actives 56% (n = 5,600). NIH/3T3 viability, CellTiter-Glo ATP luminescence, 90 h. AID 651744. shares compounds with T cruzi growth-1. inhibition, % at 24.9 µM;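 active means mean loss of cell viability signal at or above a set limit, and enough replicates individually reaching it; inconclusive means meets only the mean limit or only the replicate share; inactive means meets neither condition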;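 further: 0% = median of neutral control wells and 100% = median of positive control wells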
# * hit, by the source's call; u = inconclusive; x = no result shown.
SMILES,IDH1 mut inh,Pf Dd2 growth,KDM4C inh,T cruzi growth-1,T cruzi growth-2,T cruzi growth-3,NIH3T3 tox,3T3 cytotox 2
C[C@@H]1CCCCO[C@@H](CN(C)C(=O)c2ccncc2)[C@@H](C)CN([C@@H](C)CO)C(=O)c2cc(NS(=O)(=O)c3ccc(F)cc3)ccc2O1,0,-4,3,-53,x,x,x,x
COc1ccc(CN(C)C[C@@H]2Oc3ccc(NS(=O)(=O)c4ccc(Cl)cc4)cc3CC(=O)N([C@H](C)CO)C[C@H]2C)cc1,1,-9,1,101*,113*,84,-2,-8
C[C@@H]1CN([C@@H](C)CO)C(=O)c2cc(-c3cncnc3)cnc2O[C@H]1CN(C)C(=O)Nc1ccc2c(c1)OCO2,3,49,0,98*,46,18,11,13
CCCNC(=O)N1C[C@@H]2[C@H](c3ccccc31)[C@H](CO)N2C(=O)Nc1ccccc1,x,5,-1,-28,x,x,x,x
C[C@@H]1CN([C@@H](C)CO)S(=O)(=O)c2ccc(-c3ccncc3)cc2O[C@@H]1CN(C)Cc1ccc(Oc2ccccc2)cc1,0,-84*,1,u,99*,108*,74*,74*
C/C=C/c1ccc([C@@H]2[C@@H](CO)N(C(=O)Cc3cccnc3)[C@H]2CNC(C)=O)cc1,x,5,0,38,x,x,x,x
C[C@@H]1CN([C@H](C)CO)S(=O)(=O)c2ccc(C#CCN(C)C)cc2O[C@H]1CN(C)Cc1ccncc1,2,-36,5,101*,107*,105*,45*,58*
C[C@H](CO)N1C[C@H](C)[C@H](CN(C)C(=O)Nc2ccc(C(F)(F)F)cc2)OCCCC[C@H](C)Oc2ccc(NC(=O)Cc3ccccc3)cc2C1=O,x,-43,-1,u,103*,102*,18,33*
Cc1noc(C)c1S(=O)(=O)N(C)C[C@@H]1OCCCC[C@@H](C)Oc2ccc(NC(=O)Nc3ccc(C(F)(F)F)cc3)cc2C(=O)N([C@@H](C)CO)C[C@@H]1C,x,-15,-1,86,x,x,x,x
CC(C)C#Cc1ccc2c(c1)O[C@H](CN(C)C(=O)c1cccc(F)c1)[C@H](C)CN([C@H](C)CO)S2(=O)=O,0,-53,-2,111*,104*,52,22,39*
COc1ccc(-c2ccc3c(c2)O[C@@H](CN(C)C(=O)Nc2ccccc2F)[C@H](C)CN([C@@H](C)CO)S3(=O)=O)cc1,1,-77,-1,73,x,x,x,x
CCS(=O)(=O)N1CCCCN2[C@H](C1)[C@@H](c1ccc(C#Cc3ccccn3)cc1)[C@@H]2CO,x,26,0,95,x,x,x,x
O=C(Nc1ccc(Cl)cc1)N[C@H]1CC[C@@H](CCNC(=O)c2ccccc2F)O[C@@H]1CO,0,-8,0,142*,36,14,-9,-18
C[C@@H]1CN([C@@H](C)CO)C(=O)c2cccc(NC(=O)Nc3ccc(F)cc3)c2O[C@H]1CN(C)C(=O)Nc1ccc(C(F)(F)F)cc1,x,20,0,62,x,x,x,x
CN(C)C(=O)c1cccc(-c2ccc([C@H]3[C@@H](C#N)N(C(=O)C4CCC4)[C@H]3CO)cc2)c1,x,-7,-2,102*,-21,-8,-21,-30
C[C@H]1CCCCO[C@H](CN(C)S(=O)(=O)c2cccs2)[C@@H](C)CN([C@@H](C)CO)C(=O)c2cc(NC(=O)Nc3cccc4ccccc34)ccc2O1,-1,-60,2,31,x,x,x,x
C[C@H](CO)N1C[C@H](C)[C@H](CN(C)S(=O)(=O)c2ccccc2)Oc2ccc(NC(=O)CCCCCC(=O)Nc3ccccc3N)cc2CC1=O,x,-74,2,35,x,x,x,x
C[C@@H]1CN([C@@H](C)CO)C(=O)c2cc(NC(=O)c3ccccc3)ccc2O[C@@H](C)CCCCO[C@H]1CN(C)Cc1ccncc1,x,-19,1,101*,109*,32,14,17
C[C@@H]1CCCCO[C@@H](CN(C)S(=O)(=O)c2ccccc2)[C@@H](C)CN([C@H](C)CO)C(=O)c2cc(NC(=O)Nc3ccccc3)ccc2O1,0,-59,0,36,x,x,x,x
CC(C)C#Cc1ccc([C@@H]2[C@H](C#N)N(C(=O)C3CCC3)[C@H]2CO)cc1,x,-17,-3,u,104*,73,15,34*
CC(C)CC#Cc1ccc2c(c1)O[C@@H](CN(C)C(=O)Cc1ccncc1)[C@@H](C)CN([C@H](C)CO)S2(=O)=O,3,u,3,84,x,x,x,x
CC(=O)N1CCCCN2[C@H](CO)[C@H](c3ccc(C#Cc4ccccc4F)cc3)[C@H]2C1,x,-25,-2,31,x,x,x,x
CCNC(=O)[C@H]1[C@H](CO)[C@H]2Cn3c(ccc(C4=CCCCC4)c3=O)[C@@H]1N2Cc1cocn1,x,0,6,u,1,-16,-14,-17
CCCNC(=O)N(C)C[C@@H]1Oc2cc(C#Cc3cccc(F)c3)ccc2S(=O)(=O)N([C@H](C)CO)C[C@@H]1C,0,-37,0,116*,111*,61,15,47*
C[C@@H]1CN([C@H](C)CO)S(=O)(=O)c2ccc(-c3ccccc3F)cc2O[C@H]1CN(C)Cc1cccnc1,0,-51,5,95,x,x,x,x
CC(C)CC#Cc1ccc2c(c1)O[C@H](CN(C)C(=O)C1CCC1)[C@H](C)CN([C@H](C)CO)S2(=O)=O,1,-38,1,84,x,x,x,x
COc1ccccc1NC(=O)N1CCCCN2[C@H](CO)[C@H](c3ccc(-c4cccc(C)c4)cc3)[C@@H]2C1,x,-11,-1,u,107*,103*,5,u
C[C@H]1CCCCO[C@H](CN(C)C(=O)Nc2cccc3ccccc23)[C@@H](C)CN([C@@H](C)CO)C(=O)c2cc(NC(=O)Cc3ccccc3)ccc2O1,2,-84*,-3,97*,104*,118*,22,24*
